Assay outcomes (PubChem BioAssay)
Most compounds without a hit are left out; they make up all but 3.1% or so of the library.
hERG protect: compounds protecting human hERG from proarrhythmic drug block; activation (rescue from dofetilide block), less the hit threshold, % at 10 µM; Q12809; AID 1511; 310,000 compounds, 0.51% hits; CHO-hERG, FluxOR thallium flux, dofetilide IC70 present;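 active = activation above the mean of controls blocked by dofetilide plus 5 SD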;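 note: thallium influx through hERG after potassium depolarization seen as dye fluorescence rise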
KCNQ1 act: human KCNQ1 channel potentiation or activation. B-score at 10 µM. P51787. AID 2648. 310,000 compounds, 0.35% hits. CHO-K1 KCNQ1, thallium flux FluxOR fluorescence; stronger effect = higher value;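 active = fluorescence ratio B-score, a plate-corrected score, at least three library SD, with initial intensity B-score within 5 SD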
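Medium – assay buffer, equal DMSO in all wells · Material – CHO-K1 cell line with stable KCNQ1 potassium channel expression · Signal – kinetic FluxOR thallium fluorescence, 10-s 1-Hz baseline, 110-s post-stimulus read · Compound – single concentration per compound, DMSO matched to controls · Schedule – 37 °C overnight plating, 90-min dark dye load, 20-min compound pretreatment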
KCNK3 inh: human KCNK3 channel inhibition, primary screen | CHO-KCNK3 thallium flux, FluxOR fluorescence; stronger effect = lower value | 340,000 compounds, 0.84% hits | B-score at 10 µM | AID 602410;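 active = B-score under library mean minus 4 SD, starting fluorescence ratio at most library mean plus 5 SD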;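 note: more negative B-score means stronger inhibition of thallium flux through KCNK3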
KCNQ1 inh: inhibitors of human KCNQ1 potassium channel. AID 2642. P51787. B-score at 10 µM. CHO-K1 KCNQ1, FluxOR thallium flux fluorescence; stronger effect = higher value. 310,000 compounds, 1.3% hits;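 active = compounds whose thallium flux B-score, printed positive for inhibition, exceeds three library SD while starting fluorescence stays within three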;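 note: channel opened by potassium depolarization with thallium stimulus after 20 min compound exposure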
KCNK9 block: inhibitors of human KCNK9 two-pore domain potassium channel | HEK293 KCNK9, FluxOR thallium flux fluorescence; stronger effect = lower value | 310,000 compounds, 1.2% hits | B-score at 10 µM | AID 488922;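 active = ratio B-score over 3 SD below the library mean, with starting fluorescence within 5 SD of its mean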;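 note: negative B-score means less thallium flux so channel inhibition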
Target sequence (Q9NPC2 whole entry, looked up, the tested form may be a part): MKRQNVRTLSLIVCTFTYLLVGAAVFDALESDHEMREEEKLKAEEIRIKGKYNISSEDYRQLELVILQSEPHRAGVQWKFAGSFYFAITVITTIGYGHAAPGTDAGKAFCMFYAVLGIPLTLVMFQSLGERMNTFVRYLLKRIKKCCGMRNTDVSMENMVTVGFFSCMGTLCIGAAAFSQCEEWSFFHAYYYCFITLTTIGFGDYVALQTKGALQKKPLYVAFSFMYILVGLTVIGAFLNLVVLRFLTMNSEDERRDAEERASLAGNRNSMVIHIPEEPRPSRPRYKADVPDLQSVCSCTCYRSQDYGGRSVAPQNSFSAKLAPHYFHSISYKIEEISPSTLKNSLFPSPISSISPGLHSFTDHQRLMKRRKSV
The depositor's hits bear a star; i = inactive; nt = no result given.

SMILES	hERG protect	KCNQ1 act	KCNK3 inh	KCNQ1 inh	KCNK9 block
CC(NCCCOc1cccc2ccccc12)c1ccccc1 (stereo not drawn)	-17.8	i	i	i	i
COc1cccc(C(=O)Nc2ccc(C(=O)O)cc2)c1	-12.5	i	i	i	i
O=C(NC1CCCCC1)c1cc2nc(-c3ccco3)cc(C(F)(F)F)n2n1	1.3	i	i	i	i
O=C1/C(=C/c2ccc(N3CCOCC3)o2)SC(=Nc2ccccc2)N1CCc1c[nH]c2ccccc12	-28.5	i	i	7*	i
CN(C)C(CNC(=O)CNC(=O)Cc1cccc2ccccc12)c1ccccc1 (stereo not drawn)	-6.0	i	i	i	i
COc1cccc(C(=O)NNC(=O)C(=O)Nc2ccc(C)cc2)c1	27.1*	37*	i	i	i
CCOC(=O)c1c(C)[nH]c(C(=O)N/N=C/c2cc([N+](=O)[O-])ccc2O)c1C	-17.2	i	i	9*	i
O=c1/c(=C/c2ccc(O)c([N+](=O)[O-])c2)sc2nc3ccccc3n12	nt	nt	i	nt	nt
CN(CC(=O)Nc1ccccc1C(F)(F)F)C(=O)c1ccccc1Sc1ccccc1C#N	nt	nt	-9.17*	nt	nt
COc1ccc(C2NC(c3ccc(OC)c(OC)c3OC)C(C)C(=O)C2C)c(OC)c1OC (stereo not drawn)	-1.5	10*	i	i	i
Cc1ccc(C(=O)NC(=S)N(C)C2CCCCC2)cc1	14.7*	17*	i	i	i
Cc1cc(C)cc(NC(=O)COC(=O)Cn2cnc3c2c(=O)n(C)c(=O)n3C)c1	nt	nt	i	nt	nt
O=C(Cn1c(-c2ccccc2Cl)nc2ccccc21)Nc1cccc(Cl)c1	-7.8	i	i	i	-7.48*
C/C(=N\NC(=O)c1ccco1)c1cc(Cl)sc1Cl	-12.5	i	i	i	i
CCCCCCCCCc1nc2sc3c(c2c(=O)n1NC(=O)c1ccc([N+](=O)[O-])cc1)CC(C)(C)OC3	-9.7	i	i	7*	i
c1ccc2c(c1)CCN(c1nc(CN3CCOCC3)nc3sc4c(c13)CCCC4)C2	-12.6	i	i	6*	i
Cc1cc(C)c2sc(N(CCCN(C)C)C(=O)c3ccc(S(=O)(=O)N4CCc5ccccc5C4)cc3)nc2c1	-8.6	i	i	i	i
Cn1c(=O)c2c(nc3n2CC(O)CN3c2ccc(O)cc2)n(C)c1=O (stereo not drawn)	-7.9	i	i	i	i
COn1c(-c2ccccc2)nc2ncccc21	-3.9	i	i	i	i
CCOc1ccc(OCCCC(=O)NCCc2ccc(OC)cc2)cc1	-8.9	i	i	i	i
Cn1cc(/C=C/c2cc[n+](C)cc2)c2cc(Cl)ccc21	-31.9	i	i	12*	i
CCNC(=S)Nc1scc(-c2ccccc2)c1C(=O)OCC	6.0*	23*	i	i	i
CC(C)c1ccc(C2C3CSCC=C3C(C#N)=C(N)C2(C#N)C#N)cc1 (stereo not drawn)	-20.5	i	nt	12*	i
COc1ccc(C(=O)NC(=S)N(C)Cc2ccccc2)cc1Br	-6.1	i	i	i	i
CCOC(=O)C1=C(C)NC(C)=C(C(=O)OC)C1c1cccc([N+](=O)[O-])c1 (stereo not drawn)	-7.6	i	i	i	i
SMILES	hERG protect	KCNQ1 act	KCNK3 inh	KCNQ1 inh	KCNK9 block
Cc1ccccc1CNC(=O)C(=O)NCC1OCCCN1S(=O)(=O)c1cccs1 (stereo not drawn)	-5.1	i	i	i	i
CCC(Oc1ccccc1)C(=O)Nc1ccc(-c2nnc(-c3ccco3)o2)cc1 (stereo not drawn)	-9.2	i	i	i	-7.3*
CCN(CC)S(=O)(=O)c1ccc(N2CCN(S(=O)(=O)c3ccccc3)CC2)nc1	-11.7	i	i	i	i
O=C(Nc1ccccc1)Nc1ccc(O)c2ccccc12	-22.8	i	i	6*	i
C=CCNc1cnn(-c2ccc(C)cc2)c(=O)c1Sc1ccc(C)cc1	-17.0	i	i	i	i
CCCCCCCCCc1nc2sc3c(c2c(=O)n1NC(=O)c1ccccc1[N+](=O)[O-])CC(C)(C)OC3	-9.0	i	i	8*	i
Cc1cc(C)n(CC(=O)NNC(=O)COc2ccc(Br)cc2F)n1	nt	nt	i	nt	nt
N#C/C(=C\c1ccccc1[N+](=O)[O-])C(=O)NC1CCCCC1	-12.9	i	i	i	i
CCc1ccccc1NC(=O)c1ccccc1Sc1ccc([N+](=O)[O-])cc1Cl	-3.7	i	i	i	-7.16*
COC(=O)C1=C(C)NC(C)=C(C(=O)O[C@@H]2CCCN(Cc3ccccc3)C2)[C@@H]1c1cccc([N+](=O)[O-])c1	-15.4	i	i	7*	i
COc1ccc(-c2noc(CCC(=O)N3CCN(c4cccc(C)c4C)CC3)n2)cc1	nt	nt	i	nt	nt
COc1cccc(C(=O)NNC(=O)C(=O)Nc2cccc(Cl)c2C)c1	23.4*	36*	i	i	i
CN(C)CCNCCCNc1c2ccccc2nc2cccc([N+](=O)[O-])c12	nt	nt	i	nt	nt
COc1ccc(CN2CCN(S(=O)(=O)c3ccccc3)CC2)c(OC)c1OC	-3.5	i	i	i	i
CN1/C(=C\C(=O)COc2ccc3c(c2)OCO3)C(C)(C)c2ccccc21	-16.3	i	i	i	-7.97*
CN(/N=C/C=C/c1ccccc1)C1=NS(=O)(=O)c2ccccc21	-9.4	i	i	i	i
O=C(NC(=S)Nc1ccccc1N1CCOCC1)c1ccc(-c2ccccc2F)o1	-5.3	13*	i	i	i
CCN(CC)CCN(C(=O)c1ccc2c(c1)CCCC2)c1nc2c(C)cccc2s1	-13.6	i	i	8*	i
CCOC(=O)CSc1ccc(S(=O)(=O)N(CC)CC)cc1[N+](=O)[O-]	-1.1	i	i	i	-6.8*
COc1ccc(-c2nc(=S)c3ccc4ccccc4c3[nH]2)cc1	63.3*	77*	i	i	i
CCN(Cc1ccccc1)S(=O)(=O)c1ccc(C(=O)N(CCCN(C)C)c2nc3cc4c(cc3s2)OCO4)cc1	-29.8	i	i	6*	i
CCOCN(C(=O)Cn1c(COC)nc2ccccc21)c1c(C)cccc1CC	-11.8	i	i	i	i
Cc1cccc(NC(=O)CCc2ccc(S(=O)(=O)NC3CCCCC3)cc2)c1	-9.7	i	i	i	i
O=C(NC(=S)Nc1ccccc1N1CCCCC1)c1ccc(F)cc1Cl	0.3	10*	i	i	i
COc1cccc(OCC(=O)Nc2ccccc2C(=O)Nc2ccc(C(=O)O)cc2)c1	-8.6	i	i	i	i
Oc1c(Br)cc(Br)cc1C=Nc1ccc2c(c1)OCO2	-4.0	14*	i	i	i
CNC(=O)c1ccc(NC(=O)CN2c3cccc4cccc(c34)S2(=O)=O)cc1	13.9*	i	i	i	i
